Results from different studies.
Protocols differ between the studies behind these lines.
Target: Ephrin type-A receptor 3 (EPHA3, Homo sapiens, UniProt P29320)
Residues used in one study (P29320 21-983): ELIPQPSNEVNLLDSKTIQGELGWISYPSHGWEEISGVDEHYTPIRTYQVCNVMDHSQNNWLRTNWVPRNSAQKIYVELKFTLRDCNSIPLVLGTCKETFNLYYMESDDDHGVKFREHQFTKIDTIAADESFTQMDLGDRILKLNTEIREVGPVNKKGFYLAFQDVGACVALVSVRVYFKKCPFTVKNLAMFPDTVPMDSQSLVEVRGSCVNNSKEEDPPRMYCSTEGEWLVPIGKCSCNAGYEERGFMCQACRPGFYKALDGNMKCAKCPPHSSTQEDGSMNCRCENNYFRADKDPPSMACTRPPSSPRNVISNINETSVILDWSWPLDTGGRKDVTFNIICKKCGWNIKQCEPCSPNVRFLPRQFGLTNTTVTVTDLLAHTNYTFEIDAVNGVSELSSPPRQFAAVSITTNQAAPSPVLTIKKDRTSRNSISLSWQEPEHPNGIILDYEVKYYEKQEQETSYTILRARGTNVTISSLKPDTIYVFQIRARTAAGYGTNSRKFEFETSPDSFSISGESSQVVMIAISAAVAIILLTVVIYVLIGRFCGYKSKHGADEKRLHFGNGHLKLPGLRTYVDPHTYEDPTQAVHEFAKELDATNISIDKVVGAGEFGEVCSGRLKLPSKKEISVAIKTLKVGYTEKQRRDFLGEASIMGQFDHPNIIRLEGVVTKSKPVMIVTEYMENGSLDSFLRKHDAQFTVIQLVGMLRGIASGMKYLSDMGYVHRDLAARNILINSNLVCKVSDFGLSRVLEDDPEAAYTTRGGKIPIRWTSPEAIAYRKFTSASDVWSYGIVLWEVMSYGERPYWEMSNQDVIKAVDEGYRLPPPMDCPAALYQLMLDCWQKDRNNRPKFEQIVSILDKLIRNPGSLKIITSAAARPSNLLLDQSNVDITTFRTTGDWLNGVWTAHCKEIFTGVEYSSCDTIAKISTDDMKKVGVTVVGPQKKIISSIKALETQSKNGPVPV

SMILES | read-out | technique | concentration | remaining binding
N[C@@H]1CCN(c2nccc(-c3cnn4ncccc34)n2)C1 | binding | – | 1 µM | 100%
O=C(c1ccc(Nc2ncc(Cl)c(-c3cc4ccccc4s3)n2)cc1)N1CCC(N2CCCC2)CC1 | binding | competition with immobilised ligand | 1 µM | 84%
CN(CCCC(F)(F)F)c1nccc(-c2cnn3ncccc23)n1 | binding | – | 1 µM | 100%
FC(F)(F)Oc1cccc(-c2cnc3ccc(-c4ccncc4)nn23)c1 | cell-free assay | competition with immobilised ligand | 5 µM | 76%
Cc1cc(NC(=O)c2cccc(S(F)(F)(F)(F)F)c2)cc(-n2ccn3nc(-c4cccnc4)cc23)c1 | cell-free assay | competition with immobilised ligand | 1 µM | 100%
C=CC(=O)N1CCC(C(=O)NCC(=O)N2CCN(c3nc(-c4cnc(N)nc4C(F)F)nc(N4CCOCC4)n3)CC2)CC1 | binding | competition with immobilised ligand | 1 µM | 90%
C[C@H](c1ccnc(Nc2nc3ccc(-c4cc(N(C)C)ncn4)cc3[nH]2)c1)N1CCN(C(=O)CC(F)(F)F)CC1 | cell-free assay | competition with immobilised ligand | 0.1 µM | 100%
CNC(=O)[C@@H]1CC[C@@H](n2c(-c3ccc4cnccc4c3)nc3ccc(C(=O)NCc4cccc(C(N)=O)c4)cc32)C1 | binding | competition with immobilised ligand | 1 µM | 96%
Cc1cnn2ncc(-c3ccnc(N(C)C)n3)c2c1 | binding | – | 1 µM | 84%
O=C(c1ccc(Nc2nccc(-c3cc4ccccc4s3)n2)cc1)N1CCC(N2CCCC2)CC1 | binding | competition with immobilised ligand | 1 µM | 94%
Cc1nc(C2CCN(C(=O)c3ccc(OC(F)(F)F)cc3N)CC2)c2ncc(N3CCN(C)CC3)cc2n1 | cell-free assay | competition with immobilised ligand | 1 µM | 92%
O=C(NCCCN1CCOCC1)c1ccc(Nc2nccc(-c3cc4ccccc4s3)n2)cc1 | binding | competition with immobilised ligand | 1 µM | 85%
CN(C)c1ncc(F)c(-c2cnn3ncccc23)n1 | binding | – | 1 µM | 100%
COc1ccc2c(O[C@@H]3C[C@H]4C(=O)N[C@]5(C(=O)O)CC5/C=C\CCCCC[C@H](NC(=O)OC5CCCC5)C(=O)N4C3)cc(-c3csc(NC(=O)C(C)C)n3)nc2c1C (some centres unmarked) | cell-free assay | competition with immobilised ligand | 1 µM | 97%
c1cnn2ncc(-c3ccnc(N4CCC45COC5)n3)c2c1 | binding | – | 1 µM | 68%
O=C(NCC1CCOCC1)c1n[nH]cc1NC(=O)c1c(F)cccc1F | binding | competition with immobilised ligand | 1 µM | 82%
CN1CCN(c2cnc3c(C4CCN(C(=O)c5ccc(OC(F)(F)F)cc5N)CC4)ncnc3c2)CC1 | cell-free assay | competition with immobilised ligand | 1 µM | 100%
COc1cnc(Nc2cccc(S(N)(=O)=O)c2)nc1N1CCN(c2ccccc2)CC1 | binding | competition with immobilised ligand | 1 µM | 73%
C[C@H]1CCN(c2nccc(-c3cnn4ncccc34)n2)C1 | binding | – | 1 µM | 100%
CCS(=O)(=O)c1cc2cc(C[C@](O)(CC(C)(C)c3ccc(F)cc3C(N)=O)C(F)(F)F)[nH]c2cn1 | cell-free assay | competition with immobilised ligand | 1 µM | 95%
